# Data taken from ChEMBL document CHEMBL5724801, “EUbOPEN Chemogenomics Library - Multiplex” (2024).
# Several values for one entry are separate records, joined by “and”; a condition that tells them apart may be missing. Equal entries are not always repeated.
# How the values were obtained:
# U2OS = experiment: Multiplex assay against U2OS; assay type: toxicity, cell-based; conditions: human
# Summary of the method: (§1)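 Four dyes were applied at seeding to live cells: Hoechst33342, BioTracker Green Microtubule Cytoskeleton Dye, MitoTracker Red and Annexin V Alexa Fluor 680. Imaging after compound addition used a CQ1 microscope at 37°C and 5% CO2. CellPathfinder machine-learning gating then sorted cells into Hoechst high-intensity objects or normal cells, normal cells into healthy, pyknosed or fragmented nuclei, and pyknosed cells into mitotic or apoptotic, with tubulin, mitochondrial-mass and membrane-permeability phenotypes given as per cents of healthy-nucleus cells.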
# Fibroblast = experiment: Multiplex assay against human fibroblast; assay type: toxicity, cell-based; summary of the method: as §1
# [1] = 12 h, 1 µM, compound concentration 1 uM
# [2] = 12 h, 10 µM, compound concentration 10 uM
# [3] = 24 h, 1 µM, compound concentration 1 uM
# [4] = 24 h, 10 µM, compound concentration 10 uM
# [5] = 48 h, 1 µM, compound concentration 1 uM
# [6] = 48 h, 10 µM, compound concentration 10 uM
smiles,measurement,setting,value
O=C(Nc1cc(C(F)(F)F)ccc1N1CCCCC1)c1ccncc1,Population Apoptotic (%),U2OS; [1],66.67% and 37.5%
same,Population Fragmented Nuclei (%),U2OS; [1],2.62% and 1.94%
same,Population Healthy Nuclei (%),U2OS; [1],90.31% and 82.58%
same,Population Hoechst High Intensity Objects (%),U2OS; [1],0%
same,Population Membrane Permeable-Phenotype (%),U2OS; [1],1.74% and 3.12%
same,Population Mitochondria Different-Phenotype (%),U2OS; [1],0% and 2.34%
same,Population Mitotic Cells (%),U2OS; [1],33.33% and 62.5%
same,Population Normal (%),U2OS; [1],100%
same,Population Pyknosed Nuclei (%),U2OS; [1],7.07% and 15.48%
same,Population Tubulin-Different-Phenotype (%),U2OS; [1],1.16% and 0.78%
same,Total Cell Count,U2OS; [1],382 and 155
same,Population Apoptotic (%),U2OS; [2],32.65% and 31.25%
same,Population Fragmented Nuclei (%),U2OS; [2],1.78% and 5.19%
same,Population Healthy Nuclei (%),U2OS; [2],87.31% and 74.03%
same,Population Hoechst High Intensity Objects (%),U2OS; [2],0%
same,Population Membrane Permeable-Phenotype (%),U2OS; [2],2.81% and 6.14%
same,Population Mitotic Cells (%),U2OS; [2],67.35% and 68.75%
same,Population Normal (%),U2OS; [2],100%
same,Population Pyknosed Nuclei (%),U2OS; [2],10.91% and 20.78%
same,Population Tubulin-Different-Phenotype (%),U2OS; [2],6.89% and 7.89%
same,Total Cell Count,U2OS; [2],449 and 154
same,Population Apoptotic (%),U2OS; [3],24.39% and 47.37%
same,Population Fragmented Nuclei (%),U2OS; [3],2.34% and 1.57%
same,Population Healthy Nuclei (%),U2OS; [3],89.65% and 88.48%
same,Population Hoechst High Intensity Objects (%),U2OS; [3],0%
same,Population Membrane Permeable-Phenotype (%),U2OS; [3],0.65% and 1.78%
same,Population Mitochondria Different-Phenotype (%),U2OS; [3],0.22% and 4.73%
same,Population Mitotic Cells (%),U2OS; [3],75.61% and 52.63%
same,Population Normal (%),U2OS; [3],100%
same,Population Pyknosed Nuclei (%),U2OS; [3],8.01% and 9.95%
same,Population Tubulin-Different-Phenotype (%),U2OS; [3],1.09% and 0.59%
same,Total Cell Count,U2OS; [3],512 and 191
same,Population Apoptotic (%),U2OS; [4],35.62% and 25.81%
same,Population Fragmented Nuclei (%),U2OS; [4],1.19% and 3.28%
same,Population Healthy Nuclei (%),U2OS; [4],86.37% and 79.78%
same,Population Hoechst High Intensity Objects (%),U2OS; [4],0%
same,Population Membrane Permeable-Phenotype (%),U2OS; [4],1.18% and 2.05%
same,Population Mitotic Cells (%),U2OS; [4],64.38% and 74.19%
same,Population Normal (%),U2OS; [4],100%
same,Population Pyknosed Nuclei (%),U2OS; [4],12.44% and 16.94%
same,Population Tubulin-Different-Phenotype (%),U2OS; [4],5.13% and 1.37%
same,Population Apoptotic (%),U2OS; [5],36.36% and 35.71%
same,Population Fragmented Nuclei (%),U2OS; [5],3.47% and 3.02%
same,Population Healthy Nuclei (%),U2OS; [5],86.98% and 88.52%
same,Population Hoechst High Intensity Objects (%),U2OS; [5],0%
same,Population Membrane Permeable-Phenotype (%),U2OS; [5],1% and 4.1%
same,Population Mitochondria Different-Phenotype (%),U2OS; [5],0.37% and 3.75%
same,Population Mitotic Cells (%),U2OS; [5],63.64% and 64.29%
same,Population Normal (%),U2OS; [5],100%
same,Population Pyknosed Nuclei (%),U2OS; [5],9.54% and 8.46%
same,Population Tubulin-Different-Phenotype (%),U2OS; [5],1.37% and 2.05%
same,Total Cell Count,U2OS; [5],922 and 331
same,Population Apoptotic (%),U2OS; [6],47.54% and 53.06%
same,Population Fragmented Nuclei (%),U2OS; [6],2.11% and 4.76%
same,Population Healthy Nuclei (%),U2OS; [6],86.22% and 78.57%
same,Population Hoechst High Intensity Objects (%),U2OS; [6],0.19% and 0%
same,Population Membrane Permeable-Phenotype (%),U2OS; [6],1.66% and 1.73%
same,Population Mitotic Cells (%),U2OS; [6],52.46% and 46.94%
same,Population Normal (%),U2OS; [6],99.81% and 100%
same,Population Pyknosed Nuclei (%),U2OS; [6],11.67% and 16.67%
same,Population Tubulin-Different-Phenotype (%),U2OS; [6],4.55% and 3.03%
same,Population Fragmented Nuclei (%),Fibroblast; [1],13.9% and 8.06%
same,Population Healthy Nuclei (%),Fibroblast; [1],57.22% and 74.41%
same,Population Hoechst High Intensity Objects (%),Fibroblast; [1],0%
same,Population Membrane Permeable-Phenotype (%),Fibroblast; [1],1.87% and 1.91%
same,Population Mitochondria Different-Phenotype (%),Fibroblast; [1],6.54% and 10.83%
same,Population Mitotic Cells (%),Fibroblast; [1],92.59% and 75.68%
same,Population Normal (%),Fibroblast; [1],100%
same,Population Pyknosed Nuclei (%),Fibroblast; [1],28.88% and 17.54%
same,Population Tubulin-Different-Phenotype (%),Fibroblast; [1],13.08% and 22.93%
same,Total Cell Count,Fibroblast; [1],187 and 211
same,Population Apoptotic (%),Fibroblast; [2],17.46% and 11.48%
same,Population Fragmented Nuclei (%),Fibroblast; [2],7.6% and 3.1%
same,Population Healthy Nuclei (%),Fibroblast; [2],55.56% and 69.91%
same,Population Hoechst High Intensity Objects (%),Fibroblast; [2],0%
same,Population Membrane Permeable-Phenotype (%),Fibroblast; [2],9.47% and 6.96%
same,Population Mitochondria Different-Phenotype (%),Fibroblast; [2],26.32% and 21.52%
same,Population Mitotic Cells (%),Fibroblast; [2],82.54% and 88.52%
same,Population Normal (%),Fibroblast; [2],100%
same,Population Pyknosed Nuclei (%),Fibroblast; [2],36.84% and 26.99%
same,Population Tubulin-Different-Phenotype (%),Fibroblast; [2],35.79% and 71.52%
same,Total Cell Count,Fibroblast; [2],171 and 226
same,Population Apoptotic (%),Fibroblast; [3],11.76% and 28.57%
same,Population Fragmented Nuclei (%),Fibroblast; [3],9.18% and 7.73%
same,Population Healthy Nuclei (%),Fibroblast; [3],74.4% and 82.13%
same,Population Hoechst High Intensity Objects (%),Fibroblast; [3],0%
same,Population Membrane Permeable-Phenotype (%),Fibroblast; [3],4.55% and 4.12%
same,Population Mitochondria Different-Phenotype (%),Fibroblast; [3],4.55% and 8.82%
same,Population Mitotic Cells (%),Fibroblast; [3],88.24% and 71.43%
same,Population Normal (%),Fibroblast; [3],100%
same,Population Pyknosed Nuclei (%),Fibroblast; [3],16.43% and 10.14%
same,Population Tubulin-Different-Phenotype (%),Fibroblast; [3],16.23% and 21.76%
